Source: article PMC2858585 (DNA and cell biology, 2008)
“Also recorded” adds a separate entry of the source. Where two headings read alike, the source gives them in different places.

What was measured:
Recombinant CEEH1 [1] = conditions: natural substrates, ref Harris et al. (2008); cited from earlier work
Recombinant SPEH1 [2] = target: T1, Recombinant SPEH1 (Strongylocentrotus purpuratus, UniProt B2MWN2); test: Hydrolysis of EETs and EpOMEs analyzed by LC-MS/MS, recombinant SPEH1; type: biochemical; conditions: natural substrates, adjusted for estimated purity
Recombinant SPEH1 [3] = target: T1, Recombinant SPEH1; test: Fluorescent IC50 assay with PHOME as substrate, recombinant SPEH1; type: biochemical
Recombinant CEEH1 [4] = conditions: read-out: Recombinant CEEH1 IC50; PHOME as substrate; ref Harris et al. (2008); cited from earlier work
Recombinant CEEH1 [5] = conditions: ref Harris et al. (2008), cited from earlier work
Recombinant human sEH = conditions: ref Morisseau et al. (2000), cited from earlier work
Recombinant SPEH1 [6] = target: T1, Recombinant SPEH1; type: biochemical
SPEH2 [7] = test: Radiometric epoxide hydrolase assay with t-DPPO, recombinant SPEH2; type: biochemical, Strongylocentrotus purpuratus; conditions: t-DPPO as substrate
In short: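 Recombinant enzyme with a C-terminal six-histidine tag, expressed in baculovirus-infected Trichoplusia ni High Five cells (0.1 MOI, 72 h at 28°C). […] The radiometric assay used tritium-labelled t-DPPO as substrate, with enzyme at 0.3 µg/mL, and was terminated at 10 min.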

SPEH1 = test: Phosphatase assay with AttoPhos, SPEH1; type: biochemical, Strongylocentrotus purpuratus; conditions: AttoPhos as substrate
SPEH2 [8] = test: Phosphatase assay with AttoPhos, SPEH2; type: biochemical, Strongylocentrotus purpuratus; conditions: AttoPhos as substrate
Recombinant SPEH1 [9] = target: T1, Recombinant SPEH1; test: Inhibition of recombinant SPEH1, [3H] t-DPPO as substrate; type: biochemical; conditions: read-out: Recombinant SPEH1 IC50
[10] = t-DPPO as substrate, recombinant CEEH1
[11] = t-DPPO as substrate, recombinant human sEH
[12] = t-DPPO as substrate, recombinant SPEH1

For `CCCCC/C=C\C/C=C\CC1OC1C/C=C\CCCC(=O)O` (stereo not drawn) [8,9-EET], the Specific activity (Recombinant CEEH1 [1]) is given as 45.2 ± 1.00 nmol/min/mg and the Specific activity (Recombinant SPEH1 [2]) is given as 33 ± 7.2 nmol/min/mg.

For `O=C(O)CCCCCCCCCCCNC(=O)NC12CC3CC(CC(C3)C1)C2` [AUDA, 12-(3-adamantane-1-yl-ureido)-dodecanoic acid], the IC50 (Recombinant SPEH1 [3]) is given as 0.16 ± 0.013 µM and the IC50 (Recombinant CEEH1 [4]) is given as 0.027 ± 0.00029 µM.

For `O=C(NC1CCCCC1)NC1CCCCC1` [DCU, N,N′-dicyclohexylurea], the IC50 (Recombinant CEEH1 [4]) is listed as 41 µM.

For `c1ccc(CC2OC2c2ccccc2)cc1` (stereo not drawn) [t-DPPO], the Km (Recombinant CEEH1 [5]; [10]) is listed as 160 ± 21 µM, the Specific activity (Recombinant CEEH1 [5]; [10]) is listed as 3000 ± 230 nmol/min/mg and the kcat (Recombinant CEEH1 [5]; [10]) is listed as 12 ± 0.5 s⁻¹. For the same molecule, the kcat/Km ratio (Recombinant CEEH1 [5]; t-DPPO, nematode enzyme, unit not given) was 0.07, the Km (Recombinant human sEH; [11]) was 6.2 ± 0.6 µM and the Specific activity (Recombinant human sEH; [11]) was 4500 ± 200 nmol/min/mg. The kcat (Recombinant human sEH; [11]) was 4.3 ± 0.3 s⁻¹, the kcat/Km ratio (Recombinant human sEH; t-DPPO, human enzyme, unit not given) was 0.7 and the Km (Recombinant SPEH1 [6]; [12]) was 35 ± 1.2 µM. It also gave a kcat (Recombinant SPEH1 [6]; [12]) of 44 ± 0.71 s⁻¹, a Specific activity (Recombinant SPEH1 [6]; t-DPPO as substrate, recombinant SPEH1, adjusted for estimated purity) of 3100 ± 270 nmol/min/mg and a kcat/Km ratio (Recombinant SPEH1 [6]; t-DPPO, SPEH1, unit not given) of 1.3. The “EH activity of SPEH2 with t-DPPO” value (SPEH2 [7]) was “not active; also recorded: did not display activity”.

In the case of `CCCCCCCCCCCCNC(=O)NC1CCCCC1` [CDU, N-cyclohexyl-N′-dodecylurea], the IC50 (Recombinant CEEH1 [4]) is listed as 0.16 ± 0.023 µM.

In the case of `O=C(NC1CCCCC1)NC12CC3CC(CC(C3)C1)C2` [ACU, N-adamantyl-N′-cyclohexylurea], the IC50 (Recombinant CEEH1 [4]) is listed as 2.5 ± 0.12 µM.

For `CCCCCC=CCC1OC1CCCCCCCC(=O)O` (stereo not drawn) [9,10-EpOME, 9,10-epoxy-12-octadecenoate], the Specific activity (Recombinant CEEH1 [1]) is given as 137 ± 1.77 nmol/min/mg and the Specific activity (Recombinant SPEH1 [2]) is given as 4800 ± 210 nmol/min/mg.

In the case of `O=P(O)(O)Oc1ccc2nc(-c3nc4ccccc4s3)sc2c1` [AttoPhos], the “Phosphatase activity of SPEH1 with AttoPhos” value (SPEH1) is reported as “did not display phosphatase activity” and the “Phosphatase activity of SPEH2 with AttoPhos” value (SPEH2 [8]) is reported as “did not display phosphatase activity”.

For `CCNC(=O)NC1CCCCC1` [CEU, N-cyclohexyl-N′-ethylurea], the IC50 (Recombinant SPEH1 [9]) is listed as greater than 50 µM and the IC50 (Recombinant CEEH1 [4]) is listed as greater than 50 µM.

For `CCCCCC1OC1C/C=C\C/C=C\C/C=C\CCCC(=O)O` (stereo not drawn) [14,15-EET], the Specific activity (Recombinant CEEH1 [1]) is given as 615 ± 10.8 nmol/min/mg and the Specific activity (Recombinant SPEH1 [2]) is given as 330 ± 64 nmol/min/mg.

For `CCCCC/C=C\C[C@H]1O[C@H]1C/C=C\C/C=C\CCCC(=O)O` [11,12-EET], the Specific activity (Recombinant CEEH1 [1]) is given as 205 ± 15.3 nmol/min/mg and the Specific activity (Recombinant SPEH1 [2]) is given as 490 ± 140 nmol/min/mg.
